ChEMBL document CHEMBL1145212, “Fluorinated diaryl sulfides as serotonin transporter ligands: synthesis, structure-activity relationship study, and in vivo evaluation of fluorine-18-labeled compounds as PET imaging agents” (J Med Chem, 2005)

Legend:
[1] = target: Sodium-dependent dopamine transporter (Homo sapiens, UniProt Q01959); test: In vitro displacement of [3H]GBR-12935 from human dopamine transporter expressed in HEK293 cells; format: cell-based
How it was run: (§1)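 Competitive binding using cloned human transporters expressed in HEK-293 cells. NET was labelled with [³H]nisoxetine and DAT with [³H]GBR12935, following a previously published procedure.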

[2] = target: Sodium-dependent noradrenaline transporter (Homo sapiens, UniProt P23975); test: In vitro displacement of [3H]nisoxetine from human norepinephrine transporter expressed in HEK293 cells; format: cell-based; how it was run: as §1
Sodium-dependent noradrenaline transporter, sequence (P23975 whole entry): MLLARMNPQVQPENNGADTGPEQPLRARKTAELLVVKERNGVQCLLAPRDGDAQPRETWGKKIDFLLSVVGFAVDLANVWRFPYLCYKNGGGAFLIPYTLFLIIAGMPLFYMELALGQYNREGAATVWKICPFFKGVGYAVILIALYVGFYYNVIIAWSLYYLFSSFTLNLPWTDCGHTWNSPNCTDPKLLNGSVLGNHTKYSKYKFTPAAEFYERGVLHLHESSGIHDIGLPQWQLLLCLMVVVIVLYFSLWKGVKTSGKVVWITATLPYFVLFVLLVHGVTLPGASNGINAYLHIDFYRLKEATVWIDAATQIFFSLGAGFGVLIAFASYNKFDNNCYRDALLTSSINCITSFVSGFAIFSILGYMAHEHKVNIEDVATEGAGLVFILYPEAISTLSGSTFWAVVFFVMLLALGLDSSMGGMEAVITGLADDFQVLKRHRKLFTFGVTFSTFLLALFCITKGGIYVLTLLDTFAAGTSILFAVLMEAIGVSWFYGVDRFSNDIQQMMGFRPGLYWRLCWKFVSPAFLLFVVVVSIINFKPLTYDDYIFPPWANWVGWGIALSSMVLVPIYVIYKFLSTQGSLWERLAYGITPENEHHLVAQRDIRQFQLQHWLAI

Sodium-dependent dopamine transporter, sequence (Q01959 whole entry): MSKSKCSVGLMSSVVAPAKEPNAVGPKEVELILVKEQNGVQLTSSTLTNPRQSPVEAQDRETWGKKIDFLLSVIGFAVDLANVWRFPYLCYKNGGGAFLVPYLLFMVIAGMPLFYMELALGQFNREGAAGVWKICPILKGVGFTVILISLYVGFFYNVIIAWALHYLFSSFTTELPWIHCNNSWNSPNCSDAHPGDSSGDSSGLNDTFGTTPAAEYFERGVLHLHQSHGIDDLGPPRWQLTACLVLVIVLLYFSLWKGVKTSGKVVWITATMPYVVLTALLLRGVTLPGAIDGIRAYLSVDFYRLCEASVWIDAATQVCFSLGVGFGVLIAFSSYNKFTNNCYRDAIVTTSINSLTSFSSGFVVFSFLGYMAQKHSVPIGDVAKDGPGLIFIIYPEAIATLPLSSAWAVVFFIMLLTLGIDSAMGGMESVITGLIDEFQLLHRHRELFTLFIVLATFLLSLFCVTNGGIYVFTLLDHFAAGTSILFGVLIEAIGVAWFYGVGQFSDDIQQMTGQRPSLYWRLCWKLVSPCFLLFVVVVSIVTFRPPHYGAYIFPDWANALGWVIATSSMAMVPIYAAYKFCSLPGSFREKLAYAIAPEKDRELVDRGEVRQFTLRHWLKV

With CCCNCc1ccccc1Sc1ccc(C)cc1N the Ki [1] was 3.55 µM and the Ki [2] was greater than 10 µM.
